# Results of several laboratories.
# Compare with care: the assays were run in different laboratories. pKi: −log10 of the molar value.
# Target: Carbonic anhydrase 2 (CA2, Homo sapiens, UniProt P00918)
# Effect on: enzyme activity
# Action: inhibitor
SMILES,technique,pKi
OC1CCN(c2ccc(/C=N/NC(=S)NCc3ccccc3)cc2)CC1,,6.25
CC(C)[C@H](N)C(=O)OCCOCn1cnc2c(=O)[nH]c(N)nc21,absorbance,5.24
NS(=O)(=O)c1nnc(NC(=O)C2CC23CCCOC3)s1 (centres unmarked),stopped-flow,7.29
OCCOCCN1CCN(C(c2ccccc2)c2ccc(Cl)cc2)CC1 (centres unmarked),absorbance,4.94
OC1CCN(c2ccc(/C=N/NC(=S)Nc3ccc(Cl)cc3)cc2)CC1,,6.40
CC1CCCC(C(=O)Nc2nnc(S(N)(=O)=O)s2)C1 (centres unmarked),stopped-flow,7.50
OC1CCN(c2ccc(/C=N/NC(=S)NC3CCCCC3)cc2)CC1,,6.32
NS(=O)(=O)c1nnc(NC(=O)C(F)CC2CCCCC2)s1 (centres unmarked),stopped-flow,8.31
O=c1[nH]c(=O)n([C@H]2C[C@H](O)[C@@H](CO)O2)cc1/C=C/Br,absorbance,5.13
CC(C)CNC(=S)N/N=C/c1ccc(N2CCC(O)CC2)cc1,,6.14
Cn1cnc([N+](=O)[O-])c1Sc1ncnc2nc[nH]c12,absorbance,4.89
N#CSCCCCOc1ccc2c(-c3ccccc3)cc(=O)oc2c1,stopped-flow,< 4.00
OC1CCN(c2ccc(/C=N/NC(=S)Nc3ccc(F)cc3)cc2)CC1,,6.55
O=C(O)COCCN1CCN(C(c2ccccc2)c2ccc(Cl)cc2)CC1 (centres unmarked),absorbance,5.02
NS(=O)(=O)c1nnc(NC(=O)CN2CCC(F)CC2)s1,stopped-flow,7.85
Nc1ccc(S(=O)(=O)c2ccc(N)cc2)cc1,absorbance,5.02
NS(=O)(=O)c1nnc(NC(=O)C2CCC3(CCCCC3)CC2)s1,stopped-flow,7.49
Cc1ccc(CNC(=S)N/N=C/c2ccc(N3CCC(O)CC3)cc2)cc1,,6.11
Cc1cc(=O)oc2cc(OCCCCSC#N)ccc12,stopped-flow,< 4.00
CC1(C(=O)Nc2nnc(S(N)(=O)=O)s2)CCC1,stopped-flow,7.53
